Assay results reported in ChEMBL document CHEMBL3739417, “Synthesis and biological evaluation of novel 4,5-disubstituted 2H-1,2,3-triazoles as cis-constrained analogues of combretastatin A-4” (2015).

Columns and labels:
Assay type in all cases: functional
[1] = Growth inhibition of human HOP62 cells after 48 hrs by sulforhodamine B assay; conditions: HOP-62, 48 h
In short: (§1)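 NCI-60 panel screen by SRB assay (Rubinstein method). Percentage growth taken from optical density of SRB colour, read before and 48 hrs after exposure to compound or vehicle control. All analogues first screened at 10^-5 M. Analogues giving 60% growth inhibition at that level in at least eight lines then went to a five-concentration dose-response study.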

[2] = Growth inhibition of human LOXIMVI cells after 48 hrs by sulforhodamine B assay; conditions: LOX IMVI; in short: as §1
[3] = Growth inhibition of human HOP92 cells after 48 hrs by sulforhodamine B assay; conditions: HOP-92, 48 h; in short: as §1
SK-MEL-5 = experiment: Growth inhibition of human SK-MEL-5 cells after 48 hrs by sulforhodamine B assay; conditions: SK-MEL-5, 48 h; in short: as §1
[4] = Growth inhibition of human SNB75 cells after 48 hrs by sulforhodamine B assay; conditions: SNB-75, 48 h; in short: as §1
ACHN = experiment: Growth inhibition of human ACHN cells after 48 hrs by sulforhodamine B assay; in short: as §1
[5] = Growth inhibition of human RPMI8226 cells after 48 hrs by sulforhodamine B assay; conditions: RPMI-8226, 48 h; in short: as §1
NCI-H23 = experiment: Growth inhibition of human NCI-H23 cells after 48 hrs by sulforhodamine B assay; conditions: NCI-H23, 48 h; in short: as §1
MDA-MB-231 = experiment: Growth inhibition of human MDA-MB-231 cells after 48 hrs by sulforhodamine B assay; conditions: MDA-MB-231, 48 h; in short: as §1
SK-MEL-2 = experiment: Growth inhibition of human SK-MEL-2 cells after 48 hrs by sulforhodamine B assay; conditions: SK-MEL-2, 48 h; in short: as §1
[6] = Growth inhibition of human UO31 cells after 48 hrs by sulforhodamine B assay; conditions: UO-31, 48 h; in short: as §1
[7] = Growth inhibition of human HCT116 cells after 48 hrs by sulforhodamine B assay; conditions: HCT-116, 48 h; in short: as §1
NCI-H460 = experiment: Growth inhibition of human NCI-H460 cells after 48 hrs by sulforhodamine B assay; conditions: NCI-H460, 48 h; in short: as §1
[8] = Growth inhibition of human OVCAR3 cells after 48 hrs by sulforhodamine B assay; conditions: OVCAR-3, 48 h
In short: (§2)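 NCI-60 sulforhodamine B screen. Compounds were first tested at a single dose of 10⁻⁵ M; hits, defined as ≥60% growth inhibition in at least eight lines, went on to a five-concentration dose–response. SRB optical density was read before and 48 h after exposure to compound or vehicle. Percentage growth was calculated from OD.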

[9] = Growth inhibition of human IGROV1 cells after 48 hrs by sulforhodamine B assay; conditions: IGROV-1, 48 h; in short: as §1
[10] = Growth inhibition of human NCI-ADR-RES cells after 48 hrs by sulforhodamine B assay; in short: as §1
[11] = Growth inhibition of human HCC2998 cells after 48 hrs by sulforhodamine B assay; conditions: HCC 2998, 48 h; in short: as §1
A498 = experiment: Growth inhibition of human A498 cells after 48 hrs by sulforhodamine B assay; conditions: A498, 48 h; in short: as §2
U-251 = experiment: Growth inhibition of human U251 cells after 48 hrs by sulforhodamine B assay; conditions: U-251, 48 h; in short: as §1
[12] = Growth inhibition of human PC3 cells after 48 hrs by sulforhodamine B assay; conditions: PC-3, 48 h; in short: as §1
MDA-MB-435 = experiment: Growth inhibition of human MDA-MB-435 cells after 48 hrs by sulforhodamine B assay; conditions: MDA-MB-435, 48 h; in short: as §2
SR = experiment: Growth inhibition of human SR cells after 48 hrs by sulforhodamine B assay; in short: as §1
[13] = Growth inhibition of human DU145 cells after 48 hrs by sulforhodamine B assay; conditions: DU-145, 48 h; in short: as §1
[14] = Growth inhibition of human SKOV3 cells after 48 hrs by sulforhodamine B assay; conditions: SK-OV-3, 48 h; in short: as §1
[15] = Growth inhibition of human SW620 cells after 48 hrs by sulforhodamine B assay; conditions: SW-620, 48 h; in short: as §1
[16] = Growth inhibition of human MOLT4 cells after 48 hrs by sulforhodamine B assay; conditions: MOLT-4, 48 h; in short: as §1
A549 = experiment: Growth inhibition of human A549/ATCC cells after 48 hrs by sulforhodamine B assay; conditions: A549, 48 h; in short: as §1
K562 = experiment: Growth inhibition of human K562 cells after 48 hrs by sulforhodamine B assay; conditions: K562, 48 h; in short: as §1
KM12 = experiment: Growth inhibition of human KM12 cells after 48 hrs by sulforhodamine B assay; conditions: KM12, 48 h; in short: as §1
[17] = Growth inhibition of human SF295 cells after 48 hrs by sulforhodamine B assay; conditions: SF-295, 48 h; in short: as §1
HT-29 = experiment: Growth inhibition of human HT-29 cells after 48 hrs by sulforhodamine B assay; conditions: HT-29, 48 h; in short: as §1
MDA-MB-468 = experiment: Growth inhibition of human MDA-MB-468 cells after 48 hrs by sulforhodamine B assay; conditions: MDA-MB-468, 48 h; in short: as §1
MCF7 = experiment: Growth inhibition of human MCF7 cells after 48 hrs by sulforhodamine B assay; conditions: MCF7, 48 h; in short: as §1
[18] = Growth inhibition of human SF268 cells after 48 hrs by sulforhodamine B assay; conditions: SF-268, 48 h; in short: as §1
[19] = Growth inhibition of human HCT15 cells after 48 hrs by sulforhodamine B assay; conditions: HCT-15, 48 h; in short: as §1
CAKI-1 = experiment: Growth inhibition of human CAKI-1 cells after 48 hrs by sulforhodamine B assay; conditions: CAKI-1, 48 h; in short: as §1
CCRF-CEM = experiment: Growth inhibition of human CCRF-CEM cells after 48 hrs by sulforhodamine B assay; in short: as §1
[20] = read-out: LD50 (the source's name)

COc1cc(-c2n[nH]nc2-c2ccc3c(c2)OCCO3)cc(OC)c1OC
GI50 [1]: 0.018 µM
LC50 (concentration killing 50% of cells) ([1]; read-out: LD50): > 100 µM
GI50 [2]: 0.018 µM
CC50 [2, 20]: > 100 µM
GI50 [3]: < 0.01 µM
CC50 [3, 20]: > 100 µM
GI50 (SK-MEL-5): < 0.01 µM
CC50 (SK-MEL-5; [20]): > 100 µM
GI50 [4]: < 0.01 µM
CC50 [4, 20]: > 100 µM
GI50 (ACHN): < 0.01 µM
CC50 (ACHN; [20]): > 100 µM
GI50 [5]: 0.033 µM
CC50 [5, 20]: > 100 µM
GI50 (NCI-H23): 0.048 µM
LC50 (concentration giving 50% cell kill) (NCI-H23; read-out: LD50): > 100 µM
GI50 (MDA-MB-231): 0.044 µM
CC50 (MDA-MB-231; [20]): > 100 µM
GI50 (SK-MEL-2): < 0.01 µM
CC50 (SK-MEL-2; [20]): > 100 µM
GI50 [6]: < 0.01 µM
LC50 (concentration killing 50% of cells) ([6]; read-out: LD50): > 100 µM
GI50 [7]: < 0.01 µM
CC50 [7, 20]: > 100 µM
GI50 (NCI-H460): 0.025 µM
CC50 (NCI-H460; [20]): > 100 µM
GI50 [8]: < 0.01 µM
LC50 (concentration giving 50% net cell kill) ([8]; read-out: LD50): > 100 µM
GI50 [9]: 0.033 µM
CC50 [9, 20]: > 100 µM
GI50 [10]: < 0.01 µM
CC50 [10, 20]: > 100 µM
GI50 [11]: 0.039 µM
CC50 [11, 20]: > 100 µM
GI50 (A498): 0.01 µM
LC50 (50% net cell kill) (A498; read-out: LD50): > 100 µM
GI50 (U-251): 0.02 µM
CC50 (U-251; [20]): > 100 µM
GI50 [12]: 0.018 µM
CC50 [12, 20]: > 100 µM
GI50 (MDA-MB-435): < 0.01 µM
LC50 (concentration killing 50% of cells) (MDA-MB-435; read-out: LD50): > 100 µM
GI50 (SR): < 0.01 µM
LC50 (concentration giving 50% net cell kill) (SR; read-out: LD50): > 100 µM
GI50 [13]: 0.025 µM
CC50 [13, 20]: > 100 µM
GI50 [14]: < 0.01 µM
LC50 (concentration killing 50% of cells) ([14]; read-out: LD50): > 100 µM
GI50 [15]: < 0.01 µM
LD50 (concentration killing 50% of cells) [15]: > 100 µM
GI50 [16]: 0.04 µM
CC50 [16, 20]: > 100 µM
GI50 (A549): 0.023 µM
CC50 (A549; [20]): > 100 µM
GI50 (K562): < 0.01 µM
CC50 (K562; [20]): > 100 µM
GI50 (KM12): < 0.01 µM
LC50 (concentration killing 50% of cells) (KM12; read-out: LD50): > 100 µM
GI50 [17]: < 0.01 µM
CC50 [17, 20]: > 100 µM
GI50 (HT-29): 0.025 µM
LC50 (concentration killing 50% of cells) (HT-29; read-out: LD50): > 100 µM
GI50 (MDA-MB-468): 0.015 µM
CC50 (MDA-MB-468; [20]): > 100 µM
GI50 (MCF7): < 0.01 µM
CC50 (MCF7; [20]): > 100 µM
GI50 [18]: 0.069 µM
CC50 [18, 20]: > 100 µM
GI50 [19]: < 0.01 µM
CC50 [19, 20]: > 100 µM
GI50 (CAKI-1): < 0.01 µM
CC50 (CAKI-1; [20]): > 100 µM
GI50 (CCRF-CEM): 0.034 µM
LC50 (concentration killing 50% of cells) (CCRF-CEM; read-out: LD50): > 100 µM
